Laboratory results published in ChEMBL document CHEMBL2429829, “Inhibitors of the aminoglycoside 6'-N-acetyltransferase type Ib [AAC(6')-Ib] identified by in silico molecular docking” (Bioorg Med Chem Lett, 2013).
Active and inactive are the calls of the source. No cut-off for these calls is given here.

Tests used:
[1] = Inhibition of aminoglycoside 6'-N-acetyltransferase Ib (unknown origin)-mediated acetylation expressed in Escherichia coli using kanamycin A and acetyl CoA as substrate at 100 uM preincubated for 10 mins followed by enzyme addition by spectrophotometric analysis relative to control
Procedure, shortened: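 Enzyme: thioredoxin-fused AAC(6′)-Ib, arabinose-induced in E. coli, partially purified by DEAE ion exchange. Reaction: 20 mM Tris pH 7.5, 0.2 mM DTNB, 50 μM acetyl CoA, 18 μM kanamycin A, compound at 100 μM in 10% DMSO. Mix held 10 min at room temperature before enzyme added. CoA–SH release read at 412 nm. Percent inhibition from initial velocities versus no-compound reactions; mean of three experiments.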

[2] = Inhibition of aminoglycoside 6'-N-acetyltransferase Ib (unknown origin)-mediated acetylation expressed in Escherichia coli using 5 to 72 uM acetyl CoA and 25 uM kanamycin A as substrate preincubated for 10 mins followed by enzyme addition by spectrophotometric analysis
Procedure, shortened: (§1)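 Enzyme partially purified on DEAE from arabinose-induced E. coli, in 20 mM Tris pH 7.5 with 0.2 mM DTNB and 10% DMSO. Inhibitor at a range of concentrations, acetyl CoA 5–72 μM, kanamycin A 25 μM. 10 min room-temperature preincubation before enzyme. CoA-SH release read at 412 nm. Ki from initial velocities by nonlinear regression, in triplicate.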

[3] = Inhibition of aminoglycoside 6'-N-acetyltransferase Ib (unknown origin)-mediated acetylation expressed in Escherichia coli using 3 to 18 uM kanamycin A and 100 uM acetyl CoA as substrate preincubated for 10 mins followed by enzyme addition by spectrophotometric analysis
Procedure, shortened: as §1, with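 “concentrations, kanamycin A 3–18 μM,” for “concentrations,”, “100” for “5–72 μM, kanamycin A 25”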

[4] = Inhibition of aminoglycoside 6'-N-acetyltransferase Ib (unknown origin)-mediated acetylation expressed in Escherichia coli using kanamycin A and acetyl CoA as substrate at 100 uM preincubated for 10 mins followed by enzyme addition by spectrophotometric analysis in presence of Triton X-100
Procedure, shortened: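 Compound at 100 μM in 10% DMSO, with 20 mM Tris pH 7.5, 0.2 mM DTNB, 50 μM acetyl CoA, 18 μM kanamycin A and 0.01% Triton X-100. Preincubated 10 min at room temperature, then partially purified enzyme added. Absorbance at 412 nm gave initial velocities. Percent inhibition taken against compound-free reactions, mean of three experiments.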

[5] = Non-competitive inhibition of aminoglycoside 6'-N-acetyltransferase Ib (unknown origin) expressed in Escherichia coli using acetyl CoA as substrate by Lineweaver-Burk plot analysis in presence of kanamycin A
Procedure, shortened: (§2)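 Partially purified His-Patch thioredoxin-fused enzyme from E. coli (pBAD102, arabinose-induced), in 20 mM Tris pH 7.5 with 0.2 mM DTNB. Acetyl CoA varied 5–72 μM with kanamycin A fixed at 25 μM, at several inhibitor concentrations. Mix held 10 min at room temperature before enzyme. Initial rates followed at 412 nm, mode assigned from Lineweaver-Burk plots, in triplicate.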

[6] = Competitive inhibition of aminoglycoside 6'-N-acetyltransferase Ib (unknown origin) expressed in Escherichia coli using kanamycin A as substrate by Lineweaver-Burk plot analysis in presence of acetyl CoA
Procedure, shortened: as §2, with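 “Kanamycin A” for “Acetyl CoA”, “3–18” for “5–72”, “acetyl CoA” for “kanamycin A”, “100” for “25”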

| Compound | inhibition [1] [%] | Ki [2] [µM] | Ki [3] [µM] | further results |
| --- | --- | --- | --- | --- |
| O=C1NC(=O)N(c2ccccc2)C(=O)/C1=C\c1ccco1 | 65 | 16 | 15 |  |
| O=C1NC(=O)N(c2ccc(Cl)cc2)C(=O)/C1=C\c1ccco1 | 60 | 74 | 33 |  |
| O=C1/C(=C/c2ccco2)C(=O)N(c2ccc(Br)cc2)C(=S)N1c1ccccc1 |  |  |  | inhibition [4]: inactive |
| CCc1ccc(N2C(=O)NC(=O)/C(=C\c3ccccc3OCc3ccc(C(=O)O)cc3)C2=O)cc1 | 30 | 181 | 139 |  |
| O=C(O)c1ccccc1-c1ccc(C=C2C(=O)N(c3ccccc3)C(=S)N(c3ccccc3)C2=O)o1 | 52 |  |  | Ki [5]: 35 µM; Ki [6]: 12 µM |
| O=C1NC(=O)N(c2ccc(O)cc2)C(=O)/C1=C/c1ccccc1OCc1ccc(C(=O)O)cc1 | 30 | 292 | 129 |  |
| Cc1cccc(N2C(=O)/C(=C/c3ccccc3OCc3ccc(C(=O)O)cc3)C(=O)NC2=S)c1 | 27 |  |  | Ki [5]: 267 µM; Ki [6]: 141 µM |
| Cc1ccc(N2C(=O)NC(=O)/C(=C\c3ccccc3OCc3ccc(C(=O)O)cc3)C2=O)cc1C | 27 | 297 | 155 |  |
| Cc1ccc(N2C(=O)NC(=O)/C(=C\c3ccccc3OCc3ccc(C(=O)O)cc3)C2=O)cc1 | 30 | 258 | 157 |  |
| Cc1cccc(C)c1NC(=O)COc1ccc2c3c(c(=O)oc2c1)CCCCC3 | 0 |  |  |  |
| O=C1C(=Cc2ccco2)C(=O)N(c2ccccc2)C(=S)N1c1ccccc1 | 0 |  |  |  |
| Cc1cc(C)c2nc(Nc3nc(C)cc(-c4ccccc4)n3)nc(C)c2c1 | 0 |  |  |  |
| Cc1ccc(N2C(=O)C[C@@H](N3CCN(c4nc5ccccc5s4)CC3)C2=O)c(C)c1 | 0 |  |  |  |
| O=C(Nc1ccc2c(c1)C(=O)c1ccccc1C2=O)c1cccc([N+](=O)[O-])c1 | 0 |  |  |  |
| O=c1oc2ccc(Br)cc2cc1C1=Nn2c(nc3ccccc3c2=O)SC1 | 0 |  |  |  |
| O=C(NC(=S)Nc1nc(-c2cccc3ccccc23)cs1)c1ccc2c(c1)OCCO2 | 0 |  |  |  |
| O=C(Nc1ccccc1N1CCCCC1)c1cccc(-c2cc3ccccc3oc2=O)c1 | 0 |  |  |  |
| Cc1ccc(-c2cc(C(=O)NCc3ccc(S(N)(=O)=O)cc3)c3ccccc3n2)cc1C | 0 |  |  |  |
| Cc1ccc2nc(N3C(=O)c4cccc5cccc(c45)C3=O)sc2c1 | 0 |  |  |  |
| Cc1cccc(N2C(=O)/C(=C/c3ccc(OCc4cccc(C(=O)O)c4)cc3)C(=O)NC2=S)c1 | 33 | 97 | 84 |  |
| Cc1ccc(NC(=O)c2ccccc2N2C(=O)[C@@H]3[C@@H]4C=C[C@@H]([C@H]5C[C@@H]45)[C@@H]3C2=O)cc1C | 0 |  |  |  |
